Most compounds without a hit are left out; they make up all but 4.2% or so of the library.
Cl transport mod: modulates chloride dependent transport by human KCC2; Q9H2X9; KCC2 cells, thallium flux FluoZin-2 fluorescence; B-score of Tl+ flux slope (higher = more flux/activation; lower = inhibition) at 10 µM; 190,000 compounds, 2.2% hits; AID 1456;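 active means thallium flux slope and its plate-corrected score both differing from the plate sample mean at a set confidence after two filtering rounds, in either direction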;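 further: slope of fluorescence scaled to starting intensity during 10 to 20 s after thallium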
AI-2 QS mod: modulators of Vibrio harveyi AI-2 quorum sensing system. Vibrio harveyi JMH597 AI-2 luminescence/OD600 ratio, 9 h; hits give low values; strain lacks LuxN and CqsS sensors; 0 = neutral-control median. activity change, % at 7.5 µM. 300,000 compounds, 0.4% hits. AID 2094; in the data active means activity change below about -75%, passing the limit was not always enough;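 further: luminescence divided by OD600 gain over 9 h not by final OD600 alone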
SUMO Mot1 rescue: inhibitors of SUMOylation pathway: yeast Mot1-301 growth rescue | S. cerevisiae Mot1-301 growth rescue, ATP luminescence, 38.5C; percent above DMSO median, 100 means doubled | growth rescue, % at 18.8 µM | 320,000 compounds, 1% hits | AID 2716;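 active means every valid replicate shows activation above 250% relative to neutral control wells; inactive means the rest, any valid replicate at or below 250%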;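 further: OY570 slx delta 5 strain wells were the positive control but not used for scaling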
KCNQ1 inh: inhibitors of human KCNQ1 potassium channel | AID 2642 | 310,000 compounds, 1.3% hits | P51787 | CHO-K1 KCNQ1, FluxOR thallium flux fluorescence; hits give high values | B-score at 10 µM;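 active means compounds whose thallium flux B-score, printed positive for inhibition, exceeds three library SD while starting fluorescence stays within three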;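 further: channel opened by potassium depolarization with thallium stimulus after 20 min compound exposure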
KCNQ1 pot: potentiators or activators of human KCNQ1 potassium channel. P51787. CHO-K1 KCNQ1, thallium flux FluxOR fluorescence; hits give high values. B-score at 10 µM. 310,000 compounds, 0.35% hits;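 active means fluorescence ratio B-score, a plate-corrected score, at least three library SD, with initial intensity B-score within 5 SD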
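Material: CHO-K1 cells stably expressing KCNQ1. Medium: assay buffer for compound exposure, DMSO matched across wells. Reagent: K+/Tl+ depolarizing stimulus. Compound dosing: single-concentration screen. Times: 37 °C overnight plating, 90-min dark dye load, 20-min compound pretreatment. Technique: FluxOR Tl+ flux fluorescence.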
hERG protect: shields human hERG channel from block by proarrhythmic agents | Q12809 | CHO-hERG, FluxOR thallium flux, dofetilide IC70 present | activation (rescue from dofetilide block), less the hit threshold, % at 10 µM | 310,000 compounds, 0.51% hits;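 active means activation above the mean of controls blocked by dofetilide plus 5 SD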;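 further: thallium influx through hERG after potassium depolarization seen as dye fluorescence rise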
KCNQ1 inh valid: reconfirmed blocker of the human KCNQ1 potassium channel. shares compounds with KCNQ1 inh. KCNQ1 cell line, FluxOR thallium flux fluorescence. inhibition, % at 10 µM. 1,600 compounds, 93% hits. AID 588353;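 active means primary screen active, with duplicate mean exceeding buffer control mean plus 3 SD of buffer wells, cut at about 28% in these data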;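 further: 0% = buffer control ratio and 100% = XE991 inhibitor control ratio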
CHO KCNQ1 ctr: activity in parental CHO cells lacking KCNQ1; shares compounds with KCNQ1 inh; 1,600 compounds, 21% hits; parental CHO-K1, FluxOR thallium flux fluorescence ratio; hits give low values; zero means no signal rise above baseline; AID 588366; fluorescence ratio (Tl flux) at 10 µM;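 active means mean of duplicate thallium-flux fluorescence ratios in parental host cells more than 5 SD below the buffer control mean, cut at about 0.38 in these data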;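 further: ratio is peak minus minimum fluorescence divided by baseline fluorescence; actives read low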
KCNQ1 APC inh: blocks human KCNQ1 current in automated patch clamp; KCNQ1-CHO cells; 490 compounds, 20% hits; calls only at 10 µM; shares compounds with KCNQ1 inh;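 active means KCNQ1 current drop exceeding 3 SD of negative control wells, seen in both duplicate runs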;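 further: steady state current during a 2 s step from -80 to +40 mV; negative values mean current inhibition and positive values mean potentiation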
KCNQ2 spec: KCNQ1 inhibitor that also blocks rat KCNQ2 channel; 1,600 compounds, 71% hits; inhibition, % at 10 µM; KCNQ2 cells, FluxOR thallium flux fluorescence; AID 651746; shares compounds with KCNQ1 inh;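 active means mean percent inhibition of the KCNQ2 thallium signal more than 5 SD above the buffer-only control wells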;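 further: KCNQ2 expressed in CHO cells; 0% = buffer control wells and 100% = XE-991 inhibitor control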
KCNQ1-KCNE1 inh: human KCNQ1/KCNE1 inhibition in KCNQ1 specificity screen; 1,600 compounds, 77% hits; AID 652147; shares compounds with KCNQ1 inh; KCNQ1/KCNE1 cells, FluxOR thallium flux fluorescence; inhibition, % at 10 µM;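 active means mean percent inhibition of duplicate wells above the buffer-only control mean plus 3 SD of those controls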;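 further: 0% = buffer only wells and 100% = XE-991 inhibitor control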
* marks the source's active call; other numbers are inactive results; i = inactive; . = no result given; + = active, no number.

SMILES	Cl transport mod	AI-2 QS mod	SUMO Mot1 rescue	KCNQ1 inh	KCNQ1 pot	hERG protect	KCNQ1 inh valid	CHO KCNQ1 ctr	KCNQ2 spec	KCNQ1-KCNE1 inh	others
c1ccc(-c2csc3ncnc(NCC4COc5ccccc5O4)c23)cc1 (stereo not given)	1.1	27	25	9*	i	-11	151*	0.35*	132%*	+
Cn1c(-c2ccccc2)c(CCO)c2ccccc21	-0.54	7	-18	i	i	-8	.	.	.	.
Cc1cc(C)c(O)c(-c2cc(C(=O)Nc3ccc(S(=O)(=O)N4CCOCC4)cc3)[nH]n2)c1	0.34	3	-2	6*	i	-13	133*	0.37*	94%*	+
CSc1nc2c(cnn2-c2ccccc2)c(=O)n1N	1.2	14	-1	i	i	-9	.	.	.	.
c1ccc(CN2CCN(c3ncnc4c3[nH]c3ccccc34)CC2)cc1	-5.7*	22	85	7*	i	-28	132*	0.45	120%*	82%*
CC(=O)c1cccc(NC(=S)NCCc2ccc(Cl)cc2)c1	0.9	5	-2	8*	i	-3	43*	0.56	i	i
O=C1c2ccccc2C(=O)N1Cc1ccc2c(c1)OCO2	-0.067	18	18	i	i	-6	.	.	.	.
CC(NC(=O)c1ccc2c(c1)OCO2)C(c1cccs1)N1CCN(c2ccccc2)CC1 (stereo not given)	0.72	6	12	i	i	-11	.	.	.	.
N#Cc1c(NC(=O)CSc2ncccn2)oc(-c2ccccc2)c1-c1ccccc1	-1.1	32	156	i	i	-15	.	.	.	.
C/C(=N\NC(=O)C1=NNC(=O)C1C)c1cccs1 (stereo not given)	.	21	-2	i	i	-1	.	.	.	.
CCCn1c(=O)c(C(=O)NCCc2ccc(OC)c(OC)c2)c(O)c2ccccc21	.	-5	-3	9*	i	-3	80*	0.41	101%*	63%*
Cc1ccc(N(C(=O)CNC(=O)c2ccco2)C(C(=O)NC2CCCCC2)c2ccncc2)cc1F (stereo not given)	.	4	-4	i	i	-5	.	.	.	.
CCc1c(C)nc2nc(SCc3ccccc3Cl)[nH]n2c1=O	.	11	-9	9*	i	-12	85*	0.48	69%*	34%*
O=C1/C(=C/C=C/c2ccccc2)Oc2c1ccc(O)c2CN1CCN(CCO)CC1	i	-14	-25	i	i	-19	.	.	.	.
COc1cccc(NC(=O)Nc2nc(SC)ns2)c1	.	-12	-6	i	i	0	.	.	.	.
COc1cccc(C(=O)Nc2ccc(Cl)c(C(F)(F)F)c2)c1	.	-44	1	9*	i	-15	136*	0.37*	130%*	78%*
O=C(NCCOc1ccccc1)c1ccccc1[N+](=O)[O-]	-0.22	20	-4	i	i	-16	.	.	.	.
O=C(Cc1csc(N2CCOCC2)n1)N/N=C/c1ccc(O)c(O)c1O	-0.18	-6	.	i	i	-10	.	.	.	.
Cc1ccc(S(=O)(=O)N2CCC3(CC2)OCCN3S(=O)(=O)c2c(C)cc(C)cc2C)cc1	.	14	10	i	i	-19	.	.	.	.
COc1ccc(Nc2nc(NC(C)(C)C)nc(N3CCCC3)n2)c(OC)c1	1.5	51	-3	8*	i	-15	144*	0.32*	i	+

Screening results: PubChem, several laboratories
